Assay [1] concerns the target T1, Tyrosine-protein phosphatase non-receptor type 11 (Homo sapiens) (UniProt Q06124).
T1 sequence (whole entry): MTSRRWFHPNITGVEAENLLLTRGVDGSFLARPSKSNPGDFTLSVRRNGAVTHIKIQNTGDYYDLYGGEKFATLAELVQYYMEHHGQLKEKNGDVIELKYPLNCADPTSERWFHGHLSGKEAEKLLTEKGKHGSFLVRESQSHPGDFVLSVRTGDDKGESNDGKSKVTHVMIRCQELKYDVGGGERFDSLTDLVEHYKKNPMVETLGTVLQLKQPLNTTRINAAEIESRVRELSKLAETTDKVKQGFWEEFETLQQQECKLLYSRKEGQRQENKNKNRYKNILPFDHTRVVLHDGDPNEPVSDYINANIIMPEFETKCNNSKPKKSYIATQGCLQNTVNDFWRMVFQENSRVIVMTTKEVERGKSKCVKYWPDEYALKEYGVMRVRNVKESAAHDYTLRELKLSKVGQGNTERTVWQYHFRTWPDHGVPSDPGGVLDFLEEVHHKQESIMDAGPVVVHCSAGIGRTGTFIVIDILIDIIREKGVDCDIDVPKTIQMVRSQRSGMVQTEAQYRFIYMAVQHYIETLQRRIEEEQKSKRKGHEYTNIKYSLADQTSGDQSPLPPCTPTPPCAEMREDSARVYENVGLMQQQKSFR
Description: Inhibition of recombinant human phosphatase (SHP-2) at a concentration of 100 uM. The method in brief: (§1)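 Purified recombinant human enzyme constructs; PTP1B is a C-terminally truncated soluble form, tested alongside LAR and SHP-2. Activity is read as the initial rate of p-nitrophenyl phosphate (pNPP) hydrolysis and reported as percent inhibition. PTP1B is tested at 100, 10 and 1 µM, or 10 and 1 µM in the salicylate series; LAR and SHP-2 at 100 µM.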

Assay [2] addresses T2, Tyrosine-protein phosphatase non-receptor type 1 (Homo sapiens) (UniProt P18031).
T2 sequence (whole entry): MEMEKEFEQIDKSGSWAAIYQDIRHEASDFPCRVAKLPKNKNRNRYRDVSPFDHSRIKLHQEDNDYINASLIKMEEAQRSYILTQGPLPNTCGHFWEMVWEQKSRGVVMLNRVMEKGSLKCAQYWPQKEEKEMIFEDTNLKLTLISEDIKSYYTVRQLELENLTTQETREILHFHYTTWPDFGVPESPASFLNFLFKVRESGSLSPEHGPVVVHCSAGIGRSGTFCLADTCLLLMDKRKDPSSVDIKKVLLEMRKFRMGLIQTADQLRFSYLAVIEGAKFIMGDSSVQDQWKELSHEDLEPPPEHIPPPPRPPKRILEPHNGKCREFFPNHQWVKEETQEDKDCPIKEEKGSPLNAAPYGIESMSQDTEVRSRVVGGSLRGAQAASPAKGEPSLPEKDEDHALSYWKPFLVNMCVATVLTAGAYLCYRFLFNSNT
Description: Inhibitory activity against human protein tyrosine phosphatase 1B (PTP1B) at a concentration of 1 uM. The method in brief: as §1

In assay [3] the target is Receptor-type tyrosine-protein phosphatase F (Homo sapiens) (UniProt P10586). Description: Inhibitory activity against phosphatase (LAR) at a concentration of 100 uM. The method in brief: as §1
For assay [4], the target named is T2, Tyrosine-protein phosphatase non-receptor type 1 (Homo sapiens). Briefly: Inhibitory activity against human protein tyrosine phosphatase 1B (PTP1B) at a concentration of 10 uM. The method in brief:
as §1

Assay [5] in a line: Uptake of 2-DOG (2-deoxyglucose) into L6 myocytes in the presence of half-maximal concentration of insulin at 100 uM. Format: functional, Rattus norvegicus. The method in brief:
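L6 myotubes are exposed to compound at 100 µM with 10 nM insulin, a dose eliciting about 50% of maximal uptake. The initial rate of 2-[3H]deoxyglucose uptake is measured, with L-[14C]glucose marking extracellular space, and normalized to recovered lysate protein. Net insulin-dependent transport with inhibitor is expressed as a percent of that without inhibitor.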

For orientation: inhibition means how much of the control response was suppressed.

Sequence of Receptor-type tyrosine-protein phosphatase F (Homo sapiens) (P10586 whole entry): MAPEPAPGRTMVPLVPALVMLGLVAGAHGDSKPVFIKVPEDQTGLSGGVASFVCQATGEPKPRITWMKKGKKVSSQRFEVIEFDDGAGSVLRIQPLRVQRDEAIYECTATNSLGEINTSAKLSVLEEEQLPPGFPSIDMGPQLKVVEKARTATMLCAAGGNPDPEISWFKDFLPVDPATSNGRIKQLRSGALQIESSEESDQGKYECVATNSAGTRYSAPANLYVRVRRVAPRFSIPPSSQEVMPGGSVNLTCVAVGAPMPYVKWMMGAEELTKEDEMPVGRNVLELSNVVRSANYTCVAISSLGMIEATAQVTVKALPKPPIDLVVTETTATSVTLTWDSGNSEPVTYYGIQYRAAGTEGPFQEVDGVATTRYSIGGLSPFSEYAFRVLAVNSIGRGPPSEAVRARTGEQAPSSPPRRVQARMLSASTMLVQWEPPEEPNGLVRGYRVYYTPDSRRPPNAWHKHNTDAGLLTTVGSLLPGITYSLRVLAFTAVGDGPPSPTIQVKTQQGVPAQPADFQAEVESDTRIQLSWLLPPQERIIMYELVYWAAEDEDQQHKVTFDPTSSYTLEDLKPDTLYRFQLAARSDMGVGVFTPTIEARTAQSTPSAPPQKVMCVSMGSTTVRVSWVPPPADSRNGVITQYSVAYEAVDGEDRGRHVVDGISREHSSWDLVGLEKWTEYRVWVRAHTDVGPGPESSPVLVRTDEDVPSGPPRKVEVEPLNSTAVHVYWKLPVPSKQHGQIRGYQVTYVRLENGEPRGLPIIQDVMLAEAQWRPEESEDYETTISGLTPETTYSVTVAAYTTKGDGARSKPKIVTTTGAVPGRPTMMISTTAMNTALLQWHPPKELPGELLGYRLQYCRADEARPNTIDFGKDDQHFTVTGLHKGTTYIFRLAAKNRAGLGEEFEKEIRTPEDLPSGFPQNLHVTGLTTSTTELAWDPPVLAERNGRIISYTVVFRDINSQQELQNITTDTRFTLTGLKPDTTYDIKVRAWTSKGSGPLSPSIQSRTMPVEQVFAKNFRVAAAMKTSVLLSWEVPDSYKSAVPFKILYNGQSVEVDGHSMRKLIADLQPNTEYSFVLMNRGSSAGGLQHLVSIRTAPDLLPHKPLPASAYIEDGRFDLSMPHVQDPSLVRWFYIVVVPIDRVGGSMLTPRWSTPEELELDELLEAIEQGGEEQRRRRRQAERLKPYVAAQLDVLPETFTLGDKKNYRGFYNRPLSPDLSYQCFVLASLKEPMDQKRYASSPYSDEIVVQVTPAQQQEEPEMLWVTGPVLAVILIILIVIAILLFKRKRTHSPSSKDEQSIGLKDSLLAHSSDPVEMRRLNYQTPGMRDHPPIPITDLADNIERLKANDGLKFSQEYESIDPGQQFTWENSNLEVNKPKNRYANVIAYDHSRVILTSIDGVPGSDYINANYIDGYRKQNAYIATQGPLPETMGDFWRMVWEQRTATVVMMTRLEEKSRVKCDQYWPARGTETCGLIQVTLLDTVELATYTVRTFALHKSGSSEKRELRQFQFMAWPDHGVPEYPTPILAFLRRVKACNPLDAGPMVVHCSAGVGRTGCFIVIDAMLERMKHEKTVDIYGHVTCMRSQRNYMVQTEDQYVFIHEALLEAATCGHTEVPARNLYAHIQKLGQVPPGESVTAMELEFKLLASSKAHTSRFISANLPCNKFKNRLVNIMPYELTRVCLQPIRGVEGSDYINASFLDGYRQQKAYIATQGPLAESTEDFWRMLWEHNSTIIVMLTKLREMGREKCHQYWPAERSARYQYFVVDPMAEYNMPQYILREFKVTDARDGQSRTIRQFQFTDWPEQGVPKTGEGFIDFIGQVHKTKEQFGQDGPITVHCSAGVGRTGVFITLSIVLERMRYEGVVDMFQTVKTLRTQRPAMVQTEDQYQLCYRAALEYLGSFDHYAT

With `CCCCCNC(=O)[C@H](Cc1ccc(OCC(=O)O)c(C(=O)O)c1)NC(=O)[C@H](C)NC(=O)OC(C)(C)C`, the inhibition in assay [1] came out at 5%; in assay [2], 8%; in assay [3], 4%; in assay [4] it was 43%. The “Control Uptake” value in assay [5] came out at 76%.

In the case of `CCCCCNC(=O)[C@H](Cc1ccc(OCC(=O)O)c(C(=O)O)c1)NC(=O)[C@H](Cc1ccccc1)NC(=O)Cc1ccc(O)cc1`, the inhibition is 34% in assay [1], 46% in assay [2], 7% in assay [3] and 88% in assay [4]. Further, the “Control Uptake” value in assay [5] is 96%.

With `CCCCCNC(=O)[C@H](Cc1ccc(OCC(=O)O)c(C(=O)O)c1)NC(=O)[C@H](Cc1ccccc1)NC(C)=O`, the inhibition in assay [1] is 13%; in assay [2] it was 28%; in assay [3], 0%; in assay [4] it was 77%. In assay [5], the “Control Uptake” value worked out at 95%.

With `CCCCCNC(=O)[C@H](Cc1ccc(OCC(=O)O)c(C(=O)O)c1)NC(=O)[C@H](Cc1ccccc1)NC(=O)OC(C)(C)C`, the inhibition in assay [3] was 0%. The “Control Uptake” value in assay [5] came out at 108%.

Turning to `CCCCCNC(=O)[C@H](Cc1ccc(OCC(=O)O)c(C(=O)O)c1)NC(=O)[C@H](Cc1ccccc1)NC(=O)CCOC`, the inhibition in assay [1] came to 2%; in assay [2], 37%; in assay [3], 0%; in assay [4] it was 83%. For the same compound, in assay [5], the “Control Uptake” value amounted to 89%.

For the compound `CCCCCNC(=O)[C@H](Cc1ccc(OCC(=O)O)c(C(=O)O)c1)NC(=O)[C@H](Cc1ccc(O)cc1)NC(=O)OC(C)(C)C`, the inhibition in assay [1] worked out at 5%; in assay [2], 32%; in assay [3], 0%; in assay [4], 81%. For the same compound, in assay [5], the “Control Uptake” value turned out to be 115%.

Regarding `CCCCCNC(=O)[C@H](Cc1ccc(OCC(=O)O)c(C(=O)O)c1)NC(=O)[C@H](Cc1ccccc1)NC(=O)Cc1ccc(C)cc1`, the inhibition in assay [1] was 20%; in assay [2] it was 39%; in assay [3], 6%; in assay [4] it was 85%. Also, in assay [5], the “Control Uptake” value amounted to 77%.

Consider `CCCCCNC(=O)[C@H](Cc1ccc(OCC(=O)O)c(C(=O)O)c1)NC(=O)[C@H](Cc1ccccc1)NC(=O)Cc1c[nH]c2ccccc12`, for which the inhibition in assay [1] was determined as 38%; in assay [2] it was 47%; in assay [3], 0%; in assay [4], 88%. Also, in assay [5], the “Control Uptake” value stood at 73%.

For `CCCCCNC(=O)[C@H](Cc1ccc(OCC(=O)O)c(C(=O)O)c1)NC(=O)[C@H](Cc1ccccc1)N1CCCC1=O`, the inhibition in assay [1] was 5%; in assay [2], 24%; in assay [3], 0%; in assay [4], 71%. The “Control Uptake” value in assay [5] turned out to be 95%.

In the case of `CCCCCNC(=O)[C@H](Cc1ccc(OCC(=O)O)c(C(=O)O)c1)NC(=O)[C@H](Cc1ccccc1)NC(=O)CCNS(C)(=O)=O`, the inhibition in assay [1] was 25%; in assay [2] it was 15%; in assay [3], 10%; in assay [4], 73%. Further, the “Control Uptake” value in assay [5] came to 81%.

For the compound `CCCCCNC(=O)[C@H](Cc1ccc(OCC(=O)O)c(C(=O)O)c1)NC(=O)[C@H](Cc1ccccc1)NC(=O)CSc1nc[nH]n1`, the inhibition in assay [1] worked out at 6%; in assay [2], 36%; in assay [3], 0%; in assay [4] it was 82%. Further, in assay [5], the “Control Uptake” value is recorded as 80%.

Consider `CCCCCNC(=O)[C@H](Cc1ccc(OCC(=O)O)c(C(=O)O)c1)NC(=O)[C@H](Cc1ccccc1)NC(=O)Cc1cccc(O)c1`, for which the inhibition in assay [1] came out at 32%; in assay [2], 43%; in assay [3], 6%; in assay [4] it was 86%. Besides, in assay [5], the “Control Uptake” value is 108%.

Turning to `CCCCCNC(=O)[C@H](Cc1ccc(OCC(=O)O)c(C(=O)O)c1)NC(=O)[C@H](Cc1ccccc1)NC(=O)CCCc1ccccc1`, the inhibition in assay [1] is 17%; in assay [2] it was 19%; in assay [3], 0%; in assay [4] it was 70%. Besides, in assay [5], the “Control Uptake” value came out at 73%.

`CCCCCNC(=O)[C@H](Cc1ccc(OCC(=O)O)c(C(=O)O)c1)NC(=O)[C@H](CCOCOC)NC(=O)OC(C)(C)C`: the inhibition in assay [1] was 6%; in assay [2] it was 6%; in assay [3], 0%; in assay [4] it was 42%. Also, the “Control Uptake” value in assay [5] amounted to 113%.

Take `CCCCCNC(=O)[C@H](Cc1ccc(OCC(=O)O)c(C(=O)O)c1)NC(=O)[C@H](Cc1ccccc1)NC(=O)Cc1ccccc1`: the inhibition was found to be 18% in assay [1], 45% in assay [2], 0% in assay [3] and 87% in assay [4]. Also, the “Control Uptake” value in assay [5] is given as 73%.

With `CCCCCNC(=O)[C@H](Cc1ccc(OCC(=O)O)c(C(=O)O)c1)NC(=O)[C@H](COCOC)NC(=O)OC(C)(C)C`, the inhibition in assay [2] was determined as 16%; in assay [3], 2%; in assay [4], 51%. Further, the “Control Uptake” value in assay [5] amounted to 70%.

Regarding `CCCCCNC(=O)[C@H](Cc1ccc(OCC(=O)O)c(C(=O)O)c1)NC(=O)[C@H](Cc1ccccc1)NC(=O)CSc1c[nH]nn1`, the inhibition was 5% in assay [1], 49% in assay [2], 0% in assay [3] and 88% in assay [4]. Besides, the “Control Uptake” value in assay [5] was determined as 86%.

As for `CCCCCNC(=O)[C@H](Cc1ccc(OCC(=O)O)c(C(=O)O)c1)NC(=O)[C@H](Cc1ccccc1)NC(=O)CCCO`, the inhibition turned out to be 27% in assay [1], 23% in assay [2], 0% in assay [3] and 78% in assay [4]. For the same compound, in assay [5], the “Control Uptake” value amounted to 108%.

Turning to `CCCCCNC(=O)[C@H](Cc1ccc(OCC(=O)O)c(C(=O)O)c1)NC(=O)[C@H](CCO)NC(=O)OC(C)(C)C`, the inhibition in assay [1] amounted to 8%; in assay [2], 11%; in assay [3], 0%; in assay [4], 45%. Further, the “Control Uptake” value in assay [5] came out at 74%.

For the compound `CCCCCNC(=O)[C@H](Cc1ccc(OCC(=O)O)c(C(=O)O)c1)NC(=O)[C@H](Cc1ccccc1)NC(=O)C[S+]([O-])c1nc[nH]n1` (stereo partly specified), the inhibition in assay [1] came out at 17%; in assay [2] it was 40%; in assay [3] it was 0%; in assay [4], 85%. Further, in assay [5], the “Control Uptake” value is on record as 92%.

In the case of `CCCCCNC(=O)[C@H](Cc1ccc(OCC(=O)O)c(C(=O)O)c1)NC(=O)[C@H](CO)NC(=O)OC(C)(C)C`, the inhibition amounted to 4% in assay [1], 11% in assay [2], 1% in assay [3] and 41% in assay [4]. In assay [5], the “Control Uptake” value is recorded as 84%.

In the case of `CCCCCNC(=O)[C@H](Cc1ccc(OCC(=O)O)c(C(=O)O)c1)NC(=O)[C@H](Cc1ccccc1)NC(=O)CCNC(=O)OC(C)(C)C`, the inhibition turned out to be 19% in assay [1], 19% in assay [2], 0% in assay [3] and 75% in assay [4]. For the same compound, the “Control Uptake” value in assay [5] turned out to be 88%.

Take `CCCCCNC(=O)[C@H](Cc1ccc(OCC(=O)O)c(C(=O)O)c1)NC(=O)[C@H](Cc1ccccn1)NC(=O)OC(C)(C)C`: the inhibition in assay [1] was 1%; in assay [2], 10%; in assay [3], 2%; in assay [4] it was 50%. Further, in assay [5], the “Control Uptake” value amounted to 106%.

The values above are taken from ChEMBL document CHEMBL1136635, “Modification of the N-terminus of peptidomimetic protein tyrosine phosphatase 1B (PTP1B) inhibitors: identification of analogues with cellular activity” (Bioorg Med Chem Lett, 2003).
